Bridges are numbered along the chain shown (N, C = ends). Where no end group is shown, it is not given here.
Legend:
[1] = test system: FL-BCRs on transduced Raji lymphoma cells; test: Surface staining of BCR-transduced Raji cells by biotinylated peptides; assay type: binding, human; details: synthetic biotinylated peptides, flow cytometry
In short: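 Raji cells were lentivirally transduced with a lymphoma BCR scFv fused to a membrane-anchored human antibody Fc fragment, then FACS-sorted for BCR carriers. Cells were grown with 10% FBS, 10 mM Hepes, penicillin/streptomycin and 2 mM GlutaMAX. Surface staining used synthetic biotinylated peptides and an anti-IgG Fc antibody, read by flow cytometry. One Raji population served as the Fc-staining control.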

[2] = test system: cells from FL patient 4 biopsy; test: Flow cytometry staining of control biopsy cells; assay type: binding, human; details: control biopsy sample
In short: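 Flow cytometry on control B cells from a lymphoma biopsy, stained with a synthetic biotinylated cyclic peptide ligand. B cells were gated with a B220-specific antibody. Bound peptide was detected with FITC-labelled streptavidin.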

| Sequence | binding to BCRs on transduced Raji cells (in words) [1] | staining by the FL1 peptide (in words) [2] |
| --- | --- | --- |
| CILDLPKFC (disulfide 1-9 (inferred)) [FL1] | BCRs capable of binding to the peptides were present on these cells | did not demonstrate any significant staining |
| CMPHWQNHC (disulfide 1-9 (inferred)) [FL2] | BCRs capable of binding to the peptides were present on these cells |  |
| CTTDQARKC (disulfide 1-9 (inferred)) [FL3] | BCRs capable of binding to the peptides were present on these cells |  |

Source: PMC6235538 (Science Advances, 2018)
